From ChEMBL document CHEMBL5257122, “Structure-Activity relationships of replacements for the triazolopyridazine of Anti-Cryptosporidium lead SLU-2633” (Bioorg Med Chem, 2023)

Experiments:
HCT-8 = experiment: Cytotoxicity against human HCT-8 cells assessed as reduction in cell growth; assay type: functional
[1] = Dissociation constant, pKa of compound; assay type: physicochemical
In short: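 Basic pKa calculated in silico (CDD Vault, method of Lu et al.), not measured.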

[2] = Lipophilicity, logP of the compound; assay type: physicochemical; details: octanol/water
In short: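 LogP calculated in silico (CDD Vault, method of Gedeck et al.) as an estimate of lipophilicity.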

Cryptosporidium parvum [3] = experiment: Antiparasitic activity against Cryptosporidium parvum infected in human HCT-8 cells assessed as parasitic growth inhibition measured for 48 hrs by fluorescence microscopic analysis; assay type: functional, organism-based; details: HCT-8, 48 h
In short: (§1)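 C. parvum Iowa isolate oocysts excysted (10 mM HCl, 10 min, 37 °C; then 2 mM sodium taurocholate in PBS, 10 min, 16 °C) and used to infect near-confluent HCT-8 monolayers. Compound added after 3 h, then 45 h more at 37 °C, 5% CO₂. Fixed, stained with fluorescein-Vicia villosa lectin (vacuoles) and Hoechst (nuclei), imaged and counted automatically. 9-point dose-response, ≥2 experiments, n=8 per dose.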

[4] = biological target: T1, Voltage-gated inwardly rectifying potassium channel KCNH2 (Homo sapiens, UniProt Q12809); experiment: Displacement of [3H]-dofetilide from human ERG at 10 uM relative to control; assay type: toxicity
T1 sequence (Q12809 whole entry): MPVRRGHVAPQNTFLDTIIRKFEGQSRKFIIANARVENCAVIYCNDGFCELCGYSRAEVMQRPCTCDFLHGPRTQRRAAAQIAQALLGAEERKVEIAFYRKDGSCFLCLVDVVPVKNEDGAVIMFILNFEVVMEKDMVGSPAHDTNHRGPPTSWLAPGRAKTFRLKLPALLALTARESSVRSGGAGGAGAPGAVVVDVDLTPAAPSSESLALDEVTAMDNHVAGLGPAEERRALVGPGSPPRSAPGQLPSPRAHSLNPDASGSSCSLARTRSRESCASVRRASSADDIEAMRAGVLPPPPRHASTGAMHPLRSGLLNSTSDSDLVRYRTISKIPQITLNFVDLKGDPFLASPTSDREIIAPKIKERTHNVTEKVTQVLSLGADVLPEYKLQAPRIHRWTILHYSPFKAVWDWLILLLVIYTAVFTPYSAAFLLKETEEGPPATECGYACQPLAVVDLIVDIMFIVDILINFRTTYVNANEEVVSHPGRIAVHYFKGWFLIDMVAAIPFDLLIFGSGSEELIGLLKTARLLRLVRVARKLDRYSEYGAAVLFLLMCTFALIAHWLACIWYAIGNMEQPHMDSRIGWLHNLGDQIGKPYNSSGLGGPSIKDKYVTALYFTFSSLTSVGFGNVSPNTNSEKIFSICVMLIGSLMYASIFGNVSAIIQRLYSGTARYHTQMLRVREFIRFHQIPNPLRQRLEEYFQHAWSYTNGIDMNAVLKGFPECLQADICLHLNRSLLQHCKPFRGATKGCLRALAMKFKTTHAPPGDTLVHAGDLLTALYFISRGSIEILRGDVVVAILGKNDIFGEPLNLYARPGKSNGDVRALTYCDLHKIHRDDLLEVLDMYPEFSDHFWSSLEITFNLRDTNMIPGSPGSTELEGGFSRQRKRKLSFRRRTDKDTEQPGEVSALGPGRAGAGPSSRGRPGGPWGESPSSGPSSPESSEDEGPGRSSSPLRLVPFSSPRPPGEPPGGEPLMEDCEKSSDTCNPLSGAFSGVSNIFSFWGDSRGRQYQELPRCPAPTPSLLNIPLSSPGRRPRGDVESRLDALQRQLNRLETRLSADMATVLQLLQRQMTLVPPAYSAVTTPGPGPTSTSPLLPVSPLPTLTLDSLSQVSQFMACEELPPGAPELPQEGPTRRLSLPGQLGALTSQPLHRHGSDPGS
In short: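 Radioligand binding against human hERG potassium channel: % inhibition of [³H]-dofetilide binding by test compound at 10 μM.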

[5] = biological target: T1, Voltage-gated inwardly rectifying potassium channel KCNH2; experiment: Inhibition of hERG in CHO cells at 1 uM by automated patch clamp method relative to control; assay type: toxicity, cell-based
In short: (§2)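 hERG expressed in CHO cells, automated patch-clamp electrophysiology. Tail current inhibition measured at 1, 10 and 30 μM, each in duplicate, and reported as the average % inhibition.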

[6] = biological target: T1, Voltage-gated inwardly rectifying potassium channel KCNH2; experiment: Inhibition of hERG in CHO cells at 10 uM by automated patch clamp method relative to control; assay type: toxicity, cell-based; in short: as §2
[7] = biological target: T1, Voltage-gated inwardly rectifying potassium channel KCNH2; experiment: Inhibition of hERG in CHO cells at 30 uM by automated patch clamp method relative to control; assay type: toxicity, cell-based; in short: as §2
Cryptosporidium parvum [8] = experiment: Antiparasitic activity against Cryptosporidium parvum assessed as reduction in parasitic growth; assay type: functional, organism-based; in short: as §1

| SMILES | EC50 (Cryptosporidium parvum [3]) [µM] | further results |
| --- | --- | --- |
| O=C(Cc1ccc(Cl)c(Cl)c1)N1CCN(c2ccc3nncn3n2)CC1 | – | CC50 (HCT-8): > 100 µM; pKa [1]: 5.9; logP [2]: 3 |
| O=C(Nc1ccc(Cl)c(Cl)c1)N1CCN(c2ccc3nncn3n2)CC1 | – | pKa [1]: 5.9; logP [2]: 4 |
| O=C(Cc1ccc(Cl)c(Cl)c1)N1CCN(c2ncccn2)CC1 | > 50 | – |
| Cc1cc2nncn2nc1N1CCN(C(=O)Cc2ccc(Cl)c(Cl)c2)CC1 | 23 | – |
| O=C(Cc1ccc(Cl)c(Cl)c1)N1CCN(C2=Nn3cnnc3CC2)CC1 | 1.2 | pKa [1]: 4.4; logP [2]: 1.8; Activity [4]: 15%; inhibition (INH) [5]: 8.7%; inhibition (INH) [6]: 34%; inhibition (INH) [7]: 61% |
| Cc1nnc2ccc(N3CCN(C(=O)Nc4ccc(Cl)c(Cl)c4)CC3)nn12 | 26 | – |
| O=C(Cc1ccc(Cl)c(Cl)c1)N1CCN(c2ccc3ncccc3n2)CC1 | 38 | – |
| O=C(Cc1ccc(Cl)c(Cl)c1)N1CCN(c2ccc3cc[nH]c3n2)CC1 | 30 | – |
| Cc1cc(N2CCN(C(=O)Nc3ccc(Cl)c(Cl)c3)CC2)nn2cnnc12 | 24 | – |
| O=C(O)c1cn2nc(N3CCN(C(=O)Cc4ccc(Cl)c(Cl)c4)CC3)ccc2n1 | > 50 | – |
| CCOC(=O)c1cn2nc(N3CCN(C(=O)Cc4ccc(Cl)c(Cl)c4)CC3)ccc2n1 | 58 | – |
| O=C(Cc1ccc(Cl)c(Cl)c1)N1CCN(c2cc3ccncc3cn2)CC1 | 50 | – |
| O=C(Nc1nc2cc(N3CCN(C(=O)Cc4ccc(Cl)c(Cl)c4)CC3)ccc2s1)c1ccccc1 | 93 | – |
| Cc1cc2nncn2nc1N1CCN(C(=O)Nc2ccc(Cl)c(Cl)c2)CC1 | 25 | – |
| O=C(Cc1ccc(Cl)c(Cl)c1)N1CCN(c2nccc(C(F)(F)F)n2)CC1 | > 50 | – |
| O=C(Cc1ccc(Cl)c(Cl)c1)N1CCN(c2ncc([N+](=O)[O-])s2)CC1 | 20 | – |
| O=C(Cc1ccc(Cl)c(Cl)c1)N1CCN(c2ccc3[nH]c(=O)sc3c2)CC1 | > 50 | – |
| O=C(Cc1ccc(Cl)c(Cl)c1)N1CCN(c2ccc3nnc(Cl)n3n2)CC1 | 29 | – |
| Cc1cc(N2CCN(C(=O)Cc3ccc(Cl)c(Cl)c3)CC2)nn2cnnc12 | 61 | – |
| Nc1cn2nc(N3CCN(C(=O)Cc4ccc(Cl)c(Cl)c4)CC3)ccc2n1 | > 50 | – |
| O=C(Cc1ccc(Cl)c(Cl)c1)N1CCN(c2ccc3nnc(C(F)(F)F)n3n2)CC1 | 29 | – |
| O=C(Cc1ccc(Cl)c(Cl)c1)N1CCN(c2ccc3ccccc3n2)CC1 | 46 | – |
| CC(C)(C)OC(=O)N1CCN(C(=O)Cc2ccc(Cl)c(Cl)c2)CC1 | > 50 | – |

| SMILES | EC50 (Cryptosporidium parvum [3]) [µM] | further results |
| --- | --- | --- |
| O=C(Cc1ccc(Cl)c(Cl)c1)N1CCN(c2ccc3nnc(-c4ccccc4)n3n2)CC1 | 15 | – |
| Cc1nc2nc(N3CCN(C(=O)Cc4ccc(Cl)c(Cl)c4)CC3)ccc2s1 | 18 | – |
| O=C(Nc1ccc(Cl)c(Cl)c1)N1CCN(C2=Nn3cnnc3CC2)CC1 | 13 | logP [2]: 2.3 |
| Cc1nccc(N2CCN(C(=O)Cc3ccc(Cl)c(Cl)c3)CC2)n1 | > 50 | – |
| O=C(Nc1ccc(Cl)c(Cl)c1)N1CCN(c2ncc(C(F)(F)F)cn2)CC1 | > 25 | – |
| Cc1nnc2ccc(N3CCN(C(=O)Cc4ccc(Cl)c(Cl)c4)CC3)nn12 | 30 | – |
| O=C(Cc1ccc(Cl)c(Cl)c1)N1CCN(c2nc3ccccc3o2)CC1 | > 50 | – |
| O=C(Cc1ccc(Cl)c(Cl)c1)N1CCNCC1 | > 50 | – |
| O=C(Nc1ccc(Cl)c(Cl)c1)N1CCN(c2ccc3nnc(Cl)n3n2)CC1 | 12 | – |
| O=C(Cc1ccc(Cl)c(Cl)c1)N1CCN(c2ccc3nnc(-c4ccncc4)n3n2)CC1 | > 50 | – |
| O=C(Cc1ccc(Cl)c(Cl)c1)N1CCN(c2ccc3nnc(Cc4ccccc4)n3n2)CC1 | 16 | – |
| CNc1nccc(N2CCN(C(=O)Nc3ccc(Cl)c(Cl)c3)CC2)n1 | > 25 | – |
| O=C(Cc1ccc(Cl)c(Cl)c1)N1CCN(c2ccccn2)CC1 | > 50 | – |
| O=C(Cc1ccc(Cl)c(Cl)c1)N1CCN(c2ccc3nccn3n2)CC1 | 63 | – |
| Nc1nc2nc(N3CCN(C(=O)Cc4ccc(Cl)c(Cl)c4)CC3)ccc2s1 | 3.2 | pKa [1]: 5.9; Activity [4]: 34% |
| O=C(Cc1ccc(Cl)c(Cl)c1)N1CCN(c2ccc3nnc(N4CCOCC4)n3n2)CC1 | 48 | – |
| O=C(Cc1ccc(Cl)c(Cl)c1)N1CCN(c2ccc3[nH]ncc3n2)CC1 | 28 | – |
| O=C(Cc1ccc(Cl)c(Cl)c1)N1CCN(c2ccc3nc[nH]c3c2)CC1 | 20 | – |
| Cn1ncc2nc(N3CCN(C(=O)Cc4ccc(Cl)c(Cl)c4)CC3)ccc21 | > 50 | – |
| O=C(Cc1ccc(Cl)c(Cl)c1)N1CCN(c2ccc3nnc(-c4ccnc(C(F)(F)F)c4)n3n2)CC1 | 6.1 | pKa [1]: 6; Activity [4]: 95% |
| O=C(Nc1ccc(Cl)c(Cl)c1)N1CCN(c2cn3ccnc3cn2)CC1 | > 25 | – |
| O=C(Nc1nc2nc(N3CCN(C(=O)Cc4ccc(Cl)c(Cl)c4)CC3)ccc2s1)c1ccncc1 | 7.3 | – |
| COc1ccc(N2CCN(C(=O)Cc3ccc(Cl)c(Cl)c3)CC2)nn1 | 57 | – |

| SMILES | EC50 (Cryptosporidium parvum [3]) [µM] | further results |
| --- | --- | --- |
| O=C(Cc1ccc(Cl)c(Cl)c1)N1CCN(c2ccc3nc(C(=O)N4CCOCC4)cn3n2)CC1 | > 50 | – |
| O=C(Cc1ccc(Cl)c(Cl)c1)N1CCN(c2ccc3nn(Cc4ccccc4)cc3n2)CC1 | 7.8 | pKa [1]: 6.2; Activity [4]: 80% |
| O=C(Cc1ccc(Cl)c(Cl)c1)N1CCN(c2ccn3nccc3n2)CC1 | 47 | – |
| CCCCOC(=O)c1cn2nc(N3CCN(C(=O)Cc4ccc(Cl)c(Cl)c4)CC3)ccc2n1 | 23 | – |
| O=C(Cc1ccc(Cl)c(Cl)c1)N1CCN(c2ccccc2)CC1 | 42 | pKa [1]: 3; Activity [4]: 2% |
| O=C(Nc1ccc(Cl)c(Cl)c1)N1CCN(c2ccc3nccn3n2)CC1 | 16 | pKa [1]: 6.4; Activity [4]: 77% |
| Nc1nnc2ccc(N3CCN(C(=O)Cc4ccc(Cl)c(Cl)c4)CC3)nn12 | 65 | – |
| Cc1nc2cc(N3CCN(C(=O)Cc4ccc(Cl)c(Cl)c4)CC3)ccc2s1 | 14 | – |
| Cc1cccc(N2CCN(C(=O)Cc3ccc(Cl)c(Cl)c3)CC2)n1 | 36 | – |
| Nc1nc2cc(N3CCN(C(=O)Cc4ccc(Cl)c(Cl)c4)CC3)ccc2s1 | 16 | – |
| CN(C)C(=O)c1cn2nc(N3CCN(C(=O)Cc4ccc(Cl)c(Cl)c4)CC3)ccc2n1 | 38 | – |
| O=C(Cc1ccc(Cl)c(Cl)c1)N1CCN(c2nc3ccccc3s2)CC1 | 36 | – |
| O=C(Cc1ccc(Cl)c(Cl)c1)N1CCN(c2ccc(C(F)(F)F)nn2)CC1 | 49 | – |
| O=C(Nc1nc2nc(N3CCN(C(=O)Cc4ccc(Cl)c(Cl)c4)CC3)ccc2s1)c1ccccc1 | 2.9 | pKa [1]: 7.7; Activity [4]: 47% |
| O=C(Cc1ccc(Cl)c(Cl)c1)N1CCN(c2ccc3cn[nH]c3c2)CC1 | 26 | – |
| O=C(Cc1ccc(Cl)c(Cl)c1)N1CCN(c2ccc3c(cnn3Cc3ccccc3)n2)CC1 | 45 | – |
| O=C(Cc1ccc(Cl)c(Cl)c1)N1CCN(c2ccc3nonc3c2)CC1 | 24 | – |
| O=C(Nc1ccc(Cl)c(Cl)c1)N1CCN(c2nc3ccccc3[nH]2)CC1 | 17 | – |
| O=C(Nc1ccc(Cl)c(Cl)c1)N1CCN(c2ccccc2)CC1 | 20 | – |
| O=C(Nc1ccc(Cl)c(Cl)c1)N1CCN(c2ccc3nnc(C(F)(F)F)n3n2)CC1 | 11 | – |
| O=C(Nc1ccc(Cl)cc1)N1CCN(c2ccc3nncn3n2)CC1 | – | EC50 (Cryptosporidium parvum [8]): 2100 nM |
| CC(=O)Oc1ccccc1C(=O)Nc1ncc([N+](=O)[O-])s1 [NITAZOXANIDE] | 3.7 | – |
